This is a sample that favours compounds with a hit; in the whole collection about 3.3% have one here.
PMI activator: increases human mannose-6-phosphate isomerase activity. P34949. purified human PMI, coupled resazurin fluorescence, 20 min; active compounds read high; 1 = vehicle control, 0 substrate-free wells. activation factor at 20 µM. 190,000 compounds, 0.005% hits. AID 1214;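 active = activation factor of 2 or more at 20 µM, relative to plate controls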
Cl transport mod: modulates chloride dependent transport by human KCC2; Q9H2X9; B-score of Tl+ flux slope (higher = more flux/activation; lower = inhibition) at 10 µM; 190,000 compounds, 2.2% hits; KCC2 cells, thallium flux FluoZin-2 fluorescence;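 active = thallium flux slope and its plate-corrected score both differing from the plate sample mean at a set confidence after two filtering rounds, in either direction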;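 also: slope of fluorescence scaled to starting intensity during 10 to 20 s after thallium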
ROMK mod: human ROMK K+ channel modulation, primary screen | P48048 | Tet-inducible ROMK, thallium flux fluorescence; actives lie on both sides | B-score at 10 µM | 130,000 compounds, 2% hits | AID 1918;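 active = signal ratio slope over the read window, or its plate-corrected B-score, at least 3 SD from the plate mean, either direction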;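 also: B-score of the F/F0 ratio slope over 7 to 12 s after thallium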
Target sequence (P48048 whole entry, looked up): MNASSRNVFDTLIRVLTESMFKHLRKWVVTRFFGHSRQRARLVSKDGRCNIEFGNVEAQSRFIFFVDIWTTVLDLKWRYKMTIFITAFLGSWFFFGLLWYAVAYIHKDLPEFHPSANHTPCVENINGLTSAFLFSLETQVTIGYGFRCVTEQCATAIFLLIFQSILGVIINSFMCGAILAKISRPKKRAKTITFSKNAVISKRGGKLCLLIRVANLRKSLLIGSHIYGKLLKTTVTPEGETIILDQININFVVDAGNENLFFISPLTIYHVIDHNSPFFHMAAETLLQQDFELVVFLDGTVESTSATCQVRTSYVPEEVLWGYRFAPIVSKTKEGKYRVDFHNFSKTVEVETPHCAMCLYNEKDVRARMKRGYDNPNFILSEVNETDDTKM
ABCB1 inh: inhibitors of human ABCB1 transporter, ABCG2 counter-screen; AID 1326; CCRF-Adr cells, JC-1 efflux, flow cytometry; inhibition, % at 6.6 µM; 190,000 compounds, 0.067% hits; P08183; in the data active = inhibition above about 40%;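 also: 0% = vehicle and 100% = reference inhibitor; higher value means more JC-1 retained so stronger ABCB1 efflux block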
ABCG2 block: human ABCG2 inhibition, ABCB1 as counter-screen; IgMXP3 cells, JC-1 efflux, flow cytometry; inhibition, % at 6.6 µM; 190,000 compounds, 0.1% hits;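 active = inhibition above 80%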;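 also: 0% = DMSO and 100% = nicardipine control wells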
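Test system: IgMXP3 (ABCG2) plus far-red-tagged CCRF-Adr (ABCB1) cells. Reagent: JC-1 dye as substrate. Timing: 10 min exposure at 25 °C with rotation, no wash. Measured by: flow cytometric JC-1 green MFI at 530 nm. Read-out: percent efflux inhibition, scaled nicardipine 100% to DMSO 0%. Control set: nicardipine and DMSO wells.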
PMI act satM6P: increases human PMI activity with near-saturating mannose 6-phosphate | coupled PMI enzyme assay, resazurin fluorescence, 20 min; active compounds read high; 1 = untreated enzyme, 0 = substrate-free blank | P34949 | activation factor at 20 µM | 190,000 compounds, 0.34% hits;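 active = activation factor of 2 or more at 20 µM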
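test system = human PMI in coupled enzyme assay | medium = HEPES-buffered pH 7.4 with magnesium and detergent | also added = 1.0 mM mannose-6-phosphate substrate with 0.22 mM NADP+ | compound = 20 µM single dose | times = 20 min incubation at room temperature | measured by = resorufin fluorescence (Ex 544/Em 590 nm) from resazurin via diaphorase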
ROMK hit retest: retested hit modulating human ROMK potassium channel | shares compounds with ROMK mod | ROMK thallium flux, fluorescence ratio; active compounds read low | normalized thallium flux (F/F0 slope) at 10 µM | 3,000 compounds, 54% hits | AID 1917;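 active = Flux at 10 µM at least 3 SD below or above vehicle control mean in one or both replicates; inconclusive = no clear call, values can overlap the other calls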
Numbers without * were called inactive; i = inactive; ? = inconclusive; · = no result shown.

SMILES | PMI activator | Cl transport mod | ROMK mod | ABCB1 inh | ABCG2 block | PMI act satM6P | ROMK hit retest
Cc1cc(N2CCOCC2)ccc1/C=C\[N+](=O)[O-] | 0.9 | -0.033 | -4.5* | 0 | 4 | 0.9 | 0.05*
C[C@@]12CCC=C[C@H]1[C@H](c1ccc(C(F)(F)F)cc1)N(Cc1ccccc1)C2=O | · | -0.95 | · | · | · | · | ·
COc1cc2c(cc1OC)CN(CC(=O)Nc1ccc3c(c1)OC(F)(F)O3)CC2 | 0.9 | -0.57 | 2.5* | 0 | 2 | 0.9 | 0.078
COc1ccc(NC(=O)c2ccc(-c3ccc([N+](=O)[O-])cc3)o2)cc1 | 1 | -0.07 | -0.42 | 0 | 5 | 0.8 | ·
COc1ccc(N2CCN(c3nc(Cl)nc(Nc4ccc(F)cc4)n3)CC2)cc1 | 1 | 0.32 | 0.26 | 0 | 0 | 1 | ·
CC(C)(C)C(=O)/C(=C\c1ccc([N+](=O)[O-])cc1)n1cncn1 | 1 | 0.41 | · | 1 | 6 | 1 | ·
N#CC1=C(N)OC2=C(CCc3ccccc32)C1c1ccccc1 (configuration not stated) | 0.9 | -0.52 | 1.9 | 1 | 4 | 0.9 | ·
Cc1ccc(S(=O)(=O)n2nc(C)cc2C)cc1 | 1.1 | · | -0.47 | 1 | 2 | 1 | ·
CCN1C(=O)c2ccccc2S(=O)(=O)c2ccc(C(=O)NCc3cccnc3)cc21 | 1 | -1.1 | · | 0 | 0 | 1 | ·
Cc1ccc(NC(=O)N2N=C(c3ccc(F)cc3)CC2c2ccc(F)cc2)cc1 (configuration not stated) | 0.9 | -2 | 0.03 | 0 | 1 | 1 | ·
O=S(=O)(Nc1nc2c(s1)CCCC2)c1ccc(Br)cc1 | 0.9 | -0.42 | -3.2* | 0 | 1 | 0.9 | 0.076
CCC(C)(C)NC(=O)C(c1cccn1C)N(C(=O)Cn1nnc2ccccc21)c1ccc(OC)cc1OC (configuration not stated) | 1.1 | -3 | -3.5* | 1 | 2 | 1 | 0.051*
O=S(=O)(c1cc(-c2nc3ccccc3s2)ccc1Cl)N1CCOCC1 | 1 | · | · | 1 | 4 | 1.1 | ·
COc1cccc(C2=NOC(C(=O)NCc3ccco3)C2)c1 (configuration not stated) | 0.9 | · | 5* | 0 | 3 | 0.9 | 0.081
O=C(COc1ncnc2scc(-c3ccc(Cl)cc3)c12)NCc1ccco1 | 0.9 | -0.51 | · | 0 | 3 | 0.9 | 0.061*
COC(=O)C1C(=O)C2=C(CC1C)NC(C)=C(C(=O)OCCOc1ccccc1)C2c1ccc(C)o1 (configuration not stated) | 1 | -1.2 | -4* | 3 | 53 | 0.8 | 0.066*
N/C(=N\NC(=O)c1cccs1)c1cc2cc(Cl)ccc2oc1=O | · | 0.042 | · | · | · | · | ·
CCCNC(=O)CN(c1cccc(F)c1)S(C)(=O)=O | 1 | 0.9 | 0.11 | 0 | 7 | 1 | ·
COC(=O)C1(Cc2ccc(O)cc2)OC(=O)C(O)=C1c1ccc(O)cc1 (configuration not stated) | · | -0.16 | · | · | · | · | ·
COc1ccccc1N=Cc1c(C)c(C#N)c2[nH]c3ccccc3n2c1=O | 1 | -0.097 | -3.3* | 0 | 1 | 0.7 | 0.067*
CC(C)c1cc(=O)oc2c3c4c(cc12)CCCN4CCC3 | 1.3 | i | · | 0 | 1 | 1.1 | 0.054*
CCOc1ccc(NC(=O)C2CC(=O)N(C(C)C)C2)cc1 (configuration not stated) | 0.9 | -0.42 | · | 0 | 1 | 0.9 | ·
Cc1ccccc1CSc1nnc(-c2cnccn2)n1C | · | -0.94 | · | · | · | · | ·
COc1ccc(O[C@H]2C=C[C@@H](c3ccccc3)O[C@@H]2CO/N=C(\C)CCN2CCc3nc(-c4ccccc4)c(-c4ccccc4)cc3C2)cc1 | 1.2 | -0.059 | -2.6 | 2 | 9 | 1.1 | ·
CCOC(=O)CCS(=O)(=O)c1ccc(-c2ccc(S(=O)(=O)CCC(=O)OCC)cc2)cc1 | 1.1 | · | -0.0084 | 0 | 23 | 1.1 | ·
SMILES | PMI activator | Cl transport mod | ROMK mod | ABCB1 inh | ABCG2 block | PMI act satM6P | ROMK hit retest
Cc1c(NC(=S)N/N=C\c2ccccc2O)c(=O)n(-c2ccccc2)n1C | 1.1 | -0.97 | 0.44 | 0 | 0 | 1.3 | ·
Fc1ccc(C2N(c3ccccc3)C(=S)N3CCCN23)cc1 (configuration not stated) | · | -1.7 | 0.32 | · | · | · | ·
COc1cccc(Nc2nnc(SCC(=O)Nc3sccc3C(N)=O)s2)c1 | 1 | -1 | -0.4 | 0 | -1 | 0.9 | ·
COc1ccc(S(=O)(=O)N2CCC(C(=O)Nc3c(F)cccc3F)CC2)cc1 | 1 | · | · | 0 | 2 | 0.9 | 0.073
O=S(=O)(/N=C(/Nc1cccc2ccccc12)c1ccccc1)c1cccs1 | 0.9 | -0.012 | · | 1 | 7 | 0.9 | 0.06*
Cc1cccc(N/N=C(\C(N)=O)C2=NC(C)(C)Cc3ccccc32)c1 | 0.9 | 0.019 | -3* | 1 | 12 | 0.9 | 0.059*
COc1cc(NC(=O)CN2C(=O)CN(C)C2=O)c(C)cc1[N+](=O)[O-] | 1.1 | 0.94 | -0.26 | 0 | 2 | 0.9 | ·
O=C(NCc1ccccc1)c1onc(CSc2ccccc2)c1C(=O)NCC1CC1 | · | -2.6 | · | · | · | · | 0.073
CC(C)=CCC/C(C)=C/CCC(C)NCCN1CCNCC1 (configuration not stated) | 1 | · | -3.3* | 0 | 8 | 1 | 0.054*
Cc1cc(-c2csc(NC(=O)c3ccc(=O)[nH]c3)n2)c(C)n1Cc1ccco1 | · | 0.15 | · | · | · | · | ·
Cc1nnc(N/N=C/c2ccc(-c3ccccc3F)o2)n1N | 1.4 | -1.5 | -2.5* | 1 | 5 | 0.7 | 0.059*
Cc1ccccc1OCC(O)CN1CCN(CCN2C(=O)c3cccc4cccc(c34)C2=O)CC1 (configuration not stated) | 1.3 | 0.039 | · | 4 | 13 | 1.2 | ·
CC(C)NC(=O)/C(C#N)=C/c1ccc(N(C)C)o1 | · | -1.3 | -7.4* | · | · | · | 0.047*
CCOCCCNC(=O)/C(C#N)=C/c1ccc(C(=O)OC)cc1 | 0.9 | 0.84 | -2.2* | 0 | 6 | 0.9 | 0.045*
CCCc1nc2ccccc2c(=O)n1CC(=O)c1ccccc1 | 0.9 | · | -1.2 | 2 | 5 | 1 | ·
CCc1ccc(NC(=O)C(C)OC(=O)c2cc(=O)[nH]c3ccc(S(=O)(=O)Nc4ccc(F)cc4)cc23)cc1 (configuration not stated) | 0.9 | 0.053 | -0.15 | -1 | -4 | 1 | ·
C#CCOCCOCCOCCNc1nc(N2CCN(C(=O)[C@H](Cc3ccc(O)cc3)n3cc(CCO)nn3)CC2)nc(N2CCN(C(=O)[C@H](Cc3ccc(O)cc3)n3cc(CCO)nn3)CC2)n1 | 1.4 | 0.88 | -0.033 | 1 | 0 | 1.5 | ·
CCOC(=O)n1cc(-c2cnc(CNC(=O)C(C)(c3ccccc3)c3ccccc3)o2)c2ccccc21 | 0.9 | -0.37 | -0.71 | 5 | 29 | 0.9 | ·
CN(C)C(CNC(=O)c1cccc(OC(F)F)c1)c1ccco1 (configuration not stated) | 1 | 1.2 | 1.1* | 0 | 7 | 1 | 0.088
CCOc1ccc(N2CC(C(=O)NC3=NCCS3)CC2=O)cc1 (configuration not stated) | 0.8 | 0.0039 | 0.17 | 0 | 4 | 0.9 | ·
COc1ccccc1-c1cc(C(=O)N2CCN(c3ccccc3OC)CC2)no1 | 0.9 | -1.2 | 3.3* | 1 | 8 | 0.9 | 0.085
Cc1ccc([N+](=O)[O-])c(OCCn2cnc3ccccc32)c1 | 0.9 | 0.76 | -3* | 1 | 9 | 0.9 | ?
COc1ccc(Cc2nnc(SCC(=O)Nc3ncc(C)s3)o2)cc1 | 0.9 | · | · | 0 | 0 | 0.9 | ·
CCOC(=O)C1CCN(C(=O)Nc2ccc(OC(F)(F)F)cc2)CC1 | · | 0.25 | -0.23 | · | · | · | ·
CC(Cc1cccnc1)NC(=O)c1ccccc1OC1CCN(S(C)(=O)=O)CC1 (configuration not stated) | 1 | -0.35 | 0.21 | 0 | 0 | 1.1 | ·
